# From ChEMBL document CHEMBL4270591, “Exploitation of new chalcones and 4H-chromenes as agents for cancer treatment” (Eur J Med Chem, 2018)
# Calls of active or inactive are those of the source. The calls are words filed in the database; no cut-off is given here.
# Assays:
# MCF7 [1] = assay: Anticancer activity against human MCF7 cells assessed as cell viability at 10 uM after 72 hrs by sulforhodamine B assay relative to control; type: functional; conditions: MCF7, 72 h, read-out: Activity
# MCF7 [2] = assay: Antimigratory activity against human MCF7 cells assessed as reduction in cell migration at half IC50 to IC50 after 48 hrs by microscopy based wound healing assay relative to control; type: functional; parameters: scale not given: the % may be the effect or the level left
# Summary of the method: (§1)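 Wound healing: MCF-7 cells plated at 9.0 × 10^5 per 2 mL and grown overnight to confluence. Two scratches made with a pipette tip, then wash with PBS. Treatment at IC50 or ½ IC50, or 0.5% DMSO. Four positions per wound were imaged at 0, 12, 24 and 48 h at 100x. Migration distances were measured and normalised to control. Three independent experiments.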
# MCF7 [3] = assay: Induction of microtubule disruption in human MCF7 cells assessed as nuclei contraction at IC50 after 12 hrs by DAPI staining based microscopic analysis; type: cell-based
# MCF7 [4] = assay: Anticancer activity against human MCF7 cells after 72 hrs by sulforhodamine B assay; type: functional, cell-based; conditions: MCF7, 72 h
# Summary of the method: (§2)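 Cells seeded at 3000 cells/100 µL per well, left to adhere overnight (18-20 h), then exposed to a range of compound concentrations for 72 h. Vehicle control was 0.5% DMSO. Cytotoxicity was read by sulforhodamine B at 490 nm, with 690 nm as background. IC50 came from sigmoidal variable-slope nonlinear regression on log-transformed data, from at least three independent experiments, each in triplicate.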
# MCF7 [5] = assay: Induction of microtubule disruption in human MCF7 cells assessed as nuclei condensation at IC50 after 12 hrs by DAPI staining based microscopic analysis; type: cell-based
# [6] = Selectivity index, ratio of IC50 for human MCF10A cells in presence of doxorubicin to IC50 for human MCF7 cells in presence of doxorubicin; type: toxicity; conditions: MCF10A cells and MCF7 cells, read-out: Ratio IC50
# MCF7 [7] = assay: Induction of apoptosis in human MCF7 cells assessed as increase in late apoptotic cells at IC50 after 48 hrs by Annexin-V-FITC/propidium iodide staining based flow cytometry; type: functional, cell-based
# Summary of the method: (§3)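 Floating and adherent cells were pooled and resuspended in binding buffer. Staining with FITC-annexin V and PI for 15 min at room temperature in the dark, followed by flow cytometry quadrant analysis normalised to untreated cells. Two independent experiments, triplicates within each.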
# MCF7 [8] = assay: Induction of apoptosis in human MCF7 cells assessed as increase in cleaved PARP level at IC50 after 24 hrs by Western blot analysis; type: functional, cell-based
# Summary of the method: (§4)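 MCF-7 cells at 70-80% confluence were treated at IC50 or with 0.5% DMSO for 24 h. Lysis in Tris/NaCl/EDTA buffer with NP-40, Triton X-100, phosphatase and protease inhibitors. 20 µg protein run on 12% SDS-PAGE and transferred to nitrocellulose. Probed overnight at 4 °C with anti-PARP (1:500) or anti-BIM (1:1000), then HRP secondaries and chemiluminescence. At least two independent experiments.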
# MCF7 [9] = assay: Induction of microtubule disruption in human MCF7 cells assessed as cell rounding at IC50 after 12 hrs by DAPI staining based microscopic analysis
# Summary of the method: (§5)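 MCF-7 cells seeded at 2.0×10^5 per well and incubated overnight. Treatment at IC50 for 12 h, with 0.5% DMSO vehicle and paclitaxel (2 µM) as reference. Fixation in methanol for 20 min at -20 °C and blocking in 5% BSA. β-tubulin antibody (1:200) for 2 h, fluorescent secondary for 1 h, and DAPI nuclear counterstain. Confocal imaging with a 60x oil objective, 405/488 nm excitation.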
# MCF7 [10] = assay: Anticancer activity against human MCF7 cells assessed as cell viability at 30 uM after 72 hrs by sulforhodamine B assay relative to control; type: functional; conditions: MCF7, 72 h, read-out: Activity
# MCF7 [11] = assay: Induction of microtubule disruption in human MCF7 cells assessed as cell detachment at IC50 after 12 hrs by DAPI staining based microscopic analysis; summary of the method: as §5
# MCF7 [12] = assay: Antiproliferative activity against human MCF7 cells at IC50 after 48 hrs by Brdu incorporation assay relative to control; type: functional
# Summary of the method: (§6)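 Labelling with 20 µM BrdU (final) for 6 h. FixDenat 30 min, then anti-BrdU-POD 90 min at room temperature. Substrate colour for 5-10 min, stopped with H2SO4, absorbance at 450 nm (reference 690 nm). Cell-free blanks included. At least three independent experiments in triplicate.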
# MCF7 [13] = assay: Cell cycle arrest in human MCF7 cells assessed as reduction in G0/G1 population at IC50 after 48 hrs by propidium iodide staining based flow cytometry; type: functional
# Summary of the method: (§7)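 MCF-7 cells seeded at 2.5×10^5 per well and grown overnight. […] Cells fixed in 70% ethanol for at least 30 min at 4 °C, then stained with PI (50 µg/mL) plus RNase A and Triton X-100 for 1 h in the dark at […]. Flow cytometry with 488 nm excitation gave the phase distribution. Two independent biological replicates.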
# MCF7 [14] = assay: Antiproliferative activity against human MCF7 cells after 72 hrs in presence of doxorubicin by sulforhodamine B assay; type: functional, cell-based; conditions: MCF7, 72 h
# MCF7 [15] = assay: Induction of apoptosis in human MCF7 cells assessed as increase in early apoptotic cells at IC50 after 48 hrs by Annexin-V-FITC/propidium iodide staining based flow cytometry; type: functional, cell-based; summary of the method: as §3
# Hs-578T [16] = assay: Anticancer activity against human Hs 578T cells assessed as cell viability at 10 uM after 72 hrs by sulforhodamine B assay relative to control; type: functional; conditions: read-out: Activity
# MCF7 [17] = assay: Induction of apoptosis in human MCF7 cells assessed as decrease in Bcl-xL level at IC50 after 48 hrs by Western blot analysis
# MCF7 [18] = assay: Induction of apoptosis in human MCF7 cells assessed as increase in Bim level at IC50 after 24 hrs by Western blot analysis; type: functional, cell-based; summary of the method: as §4
# MCF7 [19] = assay: Inhibition of beta-tubulin polymerization in human MCF7 cells assessed as increase in beta-tubulin levels at IC50 after 24 hrs by Western blot analysis; type: cell-based
# MCF7 [20] = assay: Induction of microtubule disruption in human MCF7 cells assessed as cell shrinkage at IC50 after 12 hrs by DAPI staining based microscopic analysis; summary of the method: as §5
# [21] = Cytotoxicity against human MCF10A cells assessed as cell viability at 10 uM after 72 hrs by sulforhodamine B assay relative to control; type: cell-based, MCF-10A; conditions: read-out: Activity
# MCF7 [22] = assay: Cell cycle arrest in human MCF7 cells assessed as accumulation at G2/M phase at IC50 after 48 hrs by propidium iodide staining based flow cytometry; type: functional; summary of the method: as §7
# MCF-10A [23] = assay: Cytotoxicity against human MCF10A cells after 72 hrs in presence of doxorubicin by sulforhodamine B assay; type: cell-based
# Hs-578T [24] = assay: Anticancer activity against human Hs 578T cells assessed as cell viability at 30 uM after 72 hrs by sulforhodamine B assay relative to control; type: functional; conditions: read-out: Activity
# Hs-578T [25] = assay: Anticancer activity against human Hs 578T cells after 72 hrs by sulforhodamine B assay; type: functional, cell-based; summary of the method: as §2
# [26] = Cytotoxicity against human MCF10A cells assessed as cell viability at 30 uM after 72 hrs by sulforhodamine B assay relative to control; type: cell-based, MCF-10A; conditions: read-out: Activity
# MCF-10A [27] = assay: Cytotoxicity against human MCF10A cells after 72 hrs by sulforhodamine B assay; type: cell-based; summary of the method: as §2
# MCF7 [28] = assay: Cell cycle arrest in human MCF7 cells at IC50 after 48 hrs by propidium iodide staining based flow cytometry; type: functional; summary of the method: as §7
# MCF7 [29] = assay: Induction of apoptosis in human MCF7 cells at IC50 after 48 hrs by Annexin-V-FITC/propidium iodide staining based flow cytometry; type: functional, cell-based; summary of the method: as §3
# MCF7 [30] = assay: Induction of microtubule disruption in human MCF7 cells at IC50 after 12 hrs by DAPI staining based microscopic analysis; type: cell-based; summary of the method: as §5
# MCF7 [31] = assay: Antimigratory activity against human MCF7 cells assessed as reduction in cell migration at half IC50 to IC50 after 12 to 48 hrs by microscopy based wound healing assay; type: functional; summary of the method: as §1
# MCF7 [32] = assay: Antiproliferative activity against human MCF7 cells at half IC50 to IC50 after 24 to 48 hrs by Brdu incorporation assay; type: functional, cell-based; summary of the method: as §6
# MCF7 [33] = assay: Cell cycle arrest in human MCF7 cells assessed as accumulation at sub-G0/G1 phase at IC50 after 48 hrs by propidium iodide staining based flow cytometry; type: functional; summary of the method: as §7
# MCF7 [34] = assay: Cell cycle arrest in human MCF7 cells assessed as DNA fragmentation at IC50 after 48 hrs by propidium iodide staining based flow cytometry; type: functional; summary of the method: as §7
IC50 (MCF7 [4]),IC50 (MCF7 [14]),IC50 (Hs-578T [25]),Structure (SMILES),viability at 10 µM (MCF7 [1]),selectivity ratio [6],Activity (MCF7 [7]),Activity (MCF7 [8]),viability at 30 µM (MCF7 [10]),Activity (MCF7 [12]),Activity (MCF7 [15]),viability at 10 µM (Hs-578T [16]),Activity (MCF7 [17]),Activity (MCF7 [18]),"viability at 72 h, 10 µM [21]",IC50 (MCF-10A [23]),viability at 30 µM (Hs-578T [24]),"viability at 72 h, 30 µM [26]",IC50 (MCF-10A [27]),Activity (MCF7 [30]),Activity (MCF7 [31]),other results
3.65 µM,0.11 µM,4.52 µM,COc1cccc(C(=O)CC2C(C#N)=C(N)Oc3c(OC)cc(Br)cc32)c1 (centres undefined),55.9%,13.4,Active,Active,33.9%,20%,Active,46.1%,Active,Active,32.3%,1.58 µM,83.3%,46.3%,18.9 µM,,,Activity (MCF7 [2]): 50%; Activity (MCF7 [3]): Active; Activity (MCF7 [5]): Active; Activity (MCF7 [9]): Active; Activity (MCF7 [11]): Active; Activity (MCF7 [13]): Active; inhibition (MCF7 [19]): Active; Activity (MCF7 [20]): Active; Activity (MCF7 [22]): Active
3.82 µM,0.28 µM,5.88 µM,O=C(/C=C/c1cc(Br)ccc1O)c1ccc(Br)cc1,28.7%,53,,Active,28.3%,,,63.5%,Active,Active,32.8%,15.1 µM,124%,47.6%,29.3 µM,inactive,inactive,Activity (MCF7 [28]): inactive; Activity (MCF7 [29]): inactive; Activity (MCF7 [32]): inactive
3.98 µM,0.27 µM,4.8 µM,Cc1ccc(C(=O)/C=C/c2cc(Cl)ccc2O)cc1,36.8%,3.07,,Active,27.7%,>50%,,66.3%,Active,Active,33.5%,1.1 µM,70.5%,51.1%,24.2 µM,inactive,inactive,Activity (MCF7 [28]): inactive; Activity (MCF7 [29]): inactive
5.07 µM,0.42 µM,7.27 µM,COc1cccc(C(=O)/C=C/c2cc(Br)ccc2O)c1,26.9%,> 142,Active,Active,28.3%,>50%,Active,38.5%,Active,Active,33.8%,> 60 µM,55.8%,66.3%,40.6 µM,inactive,inactive,Activity (MCF7 [33]): Active; Activity (MCF7 [34]): Active
